The record followed here is ChEMBL document CHEMBL1833959, “Itraconazole side chain analogues: structure-activity relationship studies for inhibition of endothelial cell proliferation, vascular endothelial growth factor receptor 2 (VEGFR2) glycosylation, and hedgehog signaling” (2011).

Experiment [1] deals with HUVEC. The experiment can be described thus: Ratio of itraconazole IC50 to compound […] for antiangiogenic activity in human HUVEC cells assessed as inhibition of cell proliferation. Type of experiment: functional.
Experiment [2] is described as follows: Inhibition of hedgehog signaling pathway in mouse Ptch+/- p53-/- medulloblastoma cells assessed as inhibition of receptor-mediated Gli1 transcriptional activity at antiproliferative IC90 concentration after 24 hrs by RT-PCR analysis relative to control.
The nature of experiment [3]: Ratio of itraconazole IC50 to compound IC50 for antiproliferative activity against mouse Ptch+/- p53-/- medulloblastoma cells isolated from allografts in nude Harlan mouse after 96 hrs. Type of experiment: functional, Medulloblastoma cell. The method in brief: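 Ptch−/+;p53−/− MB cells from nude-mouse allografts (ficoll-purified, three neurosphere passages, CD15 confirmed by flow cytometry) disaggregated and seeded in NBMedia with multiple analogue concentrations for 96 h. Cell number read by MTS-type CellTiter 96 AQueous absorbance; IC50 fitted from dose–response curves of mean corrected absorbance normalized to control, expressed relative to itraconazole.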

Experiment [4] addresses Vascular endothelial growth factor receptor 2 (Homo sapiens) (UniProt P35968). Nature of the experiment: Inhibition of VEGFR2 glycosylation in human HUVEC cells at 2 uM after 24 hrs by Western blot analysis. The format is cell-based. A digest of the protocol:
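Pooled HUVEC (passage ≤8, EGM-2) seeded 5 × 10^4 per well, recovered overnight, then given fresh media with analogue added from 200X DMSO stocks; 24 h exposure. Cells lysed in 2X SDS sample buffer (ice 10 min, boiled 10 min), 6% SDS-PAGE, PVDF blot probed with anti-VEGFR2 and HRP anti-rabbit IgG, ECL detection.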
(A western blot detects proteins with antibodies after separation by electrophoresis.)

Experiment [5] concerns HUVEC. Nature of the experiment: Ratio of itraconazole IC50 to compound IC50 for antiangiogenic activity in human HUVEC cells assessed as inhibition of cell proliferation. Type of experiment: functional.

The source made the active and inactive calls. The rule behind the calls is not given here.

Chain of Vascular endothelial growth factor receptor 2 (Homo sapiens) (P35968 whole entry): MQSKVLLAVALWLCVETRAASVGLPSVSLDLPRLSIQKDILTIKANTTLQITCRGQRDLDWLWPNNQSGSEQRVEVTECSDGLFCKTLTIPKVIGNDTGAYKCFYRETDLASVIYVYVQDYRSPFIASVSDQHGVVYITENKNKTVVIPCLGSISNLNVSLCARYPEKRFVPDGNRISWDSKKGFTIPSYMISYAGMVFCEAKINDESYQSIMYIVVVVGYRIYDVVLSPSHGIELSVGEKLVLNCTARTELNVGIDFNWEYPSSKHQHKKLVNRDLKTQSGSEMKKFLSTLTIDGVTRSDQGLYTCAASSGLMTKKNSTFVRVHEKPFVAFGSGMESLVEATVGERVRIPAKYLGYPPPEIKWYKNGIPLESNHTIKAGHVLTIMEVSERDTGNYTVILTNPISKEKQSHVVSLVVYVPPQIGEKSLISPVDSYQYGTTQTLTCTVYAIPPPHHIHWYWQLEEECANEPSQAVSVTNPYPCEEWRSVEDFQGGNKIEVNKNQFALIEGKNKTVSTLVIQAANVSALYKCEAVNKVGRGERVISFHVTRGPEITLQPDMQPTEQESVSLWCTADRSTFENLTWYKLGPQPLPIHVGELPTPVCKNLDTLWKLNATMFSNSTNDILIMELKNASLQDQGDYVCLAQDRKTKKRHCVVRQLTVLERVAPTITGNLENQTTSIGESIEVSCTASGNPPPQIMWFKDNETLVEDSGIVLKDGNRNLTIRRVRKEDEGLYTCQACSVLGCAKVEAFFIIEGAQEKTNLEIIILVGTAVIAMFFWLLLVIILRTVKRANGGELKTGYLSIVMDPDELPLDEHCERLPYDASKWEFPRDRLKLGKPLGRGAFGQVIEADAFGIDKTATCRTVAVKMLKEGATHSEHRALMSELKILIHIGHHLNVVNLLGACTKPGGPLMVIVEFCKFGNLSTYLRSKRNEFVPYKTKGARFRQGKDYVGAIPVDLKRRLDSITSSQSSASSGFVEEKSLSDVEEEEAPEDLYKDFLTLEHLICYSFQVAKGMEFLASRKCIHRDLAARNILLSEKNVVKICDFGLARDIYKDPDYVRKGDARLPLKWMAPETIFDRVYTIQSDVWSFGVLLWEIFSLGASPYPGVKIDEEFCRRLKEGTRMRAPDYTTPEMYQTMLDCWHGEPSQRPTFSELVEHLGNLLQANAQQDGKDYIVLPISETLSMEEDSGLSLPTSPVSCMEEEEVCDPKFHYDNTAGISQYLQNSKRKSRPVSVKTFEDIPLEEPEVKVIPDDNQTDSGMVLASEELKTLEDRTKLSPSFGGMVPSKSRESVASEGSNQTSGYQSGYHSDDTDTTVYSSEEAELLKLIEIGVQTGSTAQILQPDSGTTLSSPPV

For the molecule `O=c1n(-c2ccc(N3CCN(c4ccc(OC[C@@H]5CO[C@@](Cn6cncn6)(c6ccc(Cl)cc6Cl)O5)cc4)CC3)cc2)cnn1CCCCCCc1ccccc1`, the Ratio in experiment [1] is 1.45. Besides, the fold change (FC) in experiment [2] was less than 0.15. For the same molecule, the “Ratio IC50” value in experiment [3] came out at 0.69. For the same molecule, in experiment [4], the inhibition entry is “inactive”.

Take `CCCCCCCCn1ncn(-c2ccc(N3CCN(c4ccc(OC[C@@H]5CO[C@@](Cn6cncn6)(c6ccc(Cl)cc6Cl)O5)cc4)CC3)cc2)c1=O`: the Ratio in experiment [1] is 2.24. Moreover, in experiment [2], the fold change (FC) is less than 0.15. Moreover, the “Ratio IC50” value in experiment [3] is recorded as 0.67. The inhibition entry in experiment [4] is “inactive”.

In the case of `CC1(CCCCCCCn2ncn(-c3ccc(N4CCN(c5ccc(OC[C@@H]6CO[C@@](Cn7cncn7)(c7ccc(Cl)cc7Cl)O6)cc5)CC4)cc3)c2=O)N=N1`, in experiment [1], the Ratio is given as 1.1. In addition, in experiment [2], the fold change (FC) was greater than 0.45. The “Ratio IC50” value in experiment [3] came to 1.18. Further, in experiment [4], the inhibition entry is “inactive”.

With `CCC(CC)n1ncn(-c2ccc(N3CCN(c4ccc(OC[C@@H]5CO[C@@](Cn6cncn6)(c6ccc(Cl)cc6Cl)O5)cc4)CC3)cc2)c1=O`, the fold change (FC) in experiment [2] is less than 0.15. Further, the results for the “Ratio IC50” value in experiment [5] and in experiment [3] were 1.1 and 0.54, respectively. Besides, in experiment [4], the inhibition entry is “Active”.
